Experimental data from ChEMBL document CHEMBL1125728, “Dopamine autoreceptor agonists as potential antipsychotics. 2. (Aminoalkoxy)-4H-1-benzopyran-4-ones” (J Med Chem, 1991).

Columns and labels:
[1] = Compound was tested for its inhibition of Sidman avoidance after peroral administration in Squirrel monkeys.; assay type: functional; conditions: po
Outline: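 Sidman avoidance in mature squirrel monkeys, oral dosing. ED50 ± SEM generated from three doses, four animals per dose.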

Rattus norvegicus [2] = assay: Effect on DOPA accumulation level at an intraperitoneal dose of 30 mg/kg in rat.; assay type: functional
Rattus norvegicus [3] = assay: Percentage of rats showing signs of stereotyped behavior at 17 mg/kg peroral dose and followed 1 hr later by 10 mg/kg sc of SKF-38393 and animals observed for 60 min postdose before being; assay type: functional
Outline: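 Part 2: oral dose given to naive rats, six per dose, followed 1 h later by SKF 38393 (10 mg/kg sc). Stereotypy (repetitive rearing, head-swaying, sniffing, licking, gnawing lasting ≥5 s) rated over 60 min. Reported as percent of rats affected.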

[4] = biological target: T1, Adrenergic receptor alpha-1 (Rattus norvegicus, UniProt P15823+P23944+P43140); assay: Compound was tested for its inhibitory effect on the binding profile in Alpha-1 adrenergic receptor using [3H]prazosin in rat brain.; assay type: tissue-based
T1 sequence (P15823 whole entry): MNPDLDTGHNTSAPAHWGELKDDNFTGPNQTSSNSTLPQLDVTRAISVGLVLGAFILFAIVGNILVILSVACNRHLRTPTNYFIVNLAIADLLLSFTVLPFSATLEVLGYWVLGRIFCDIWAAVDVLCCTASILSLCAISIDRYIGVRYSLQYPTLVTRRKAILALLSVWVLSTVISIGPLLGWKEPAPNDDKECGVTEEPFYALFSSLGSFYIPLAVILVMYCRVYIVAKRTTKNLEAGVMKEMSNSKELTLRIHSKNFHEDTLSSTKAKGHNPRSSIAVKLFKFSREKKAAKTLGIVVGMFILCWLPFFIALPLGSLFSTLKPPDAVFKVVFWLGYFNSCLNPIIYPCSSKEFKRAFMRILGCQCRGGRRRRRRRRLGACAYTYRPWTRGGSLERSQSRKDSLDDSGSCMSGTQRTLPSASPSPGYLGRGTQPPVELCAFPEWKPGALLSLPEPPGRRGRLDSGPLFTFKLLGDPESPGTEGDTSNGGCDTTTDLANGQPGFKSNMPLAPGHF
T1 sequence (P23944 whole entry): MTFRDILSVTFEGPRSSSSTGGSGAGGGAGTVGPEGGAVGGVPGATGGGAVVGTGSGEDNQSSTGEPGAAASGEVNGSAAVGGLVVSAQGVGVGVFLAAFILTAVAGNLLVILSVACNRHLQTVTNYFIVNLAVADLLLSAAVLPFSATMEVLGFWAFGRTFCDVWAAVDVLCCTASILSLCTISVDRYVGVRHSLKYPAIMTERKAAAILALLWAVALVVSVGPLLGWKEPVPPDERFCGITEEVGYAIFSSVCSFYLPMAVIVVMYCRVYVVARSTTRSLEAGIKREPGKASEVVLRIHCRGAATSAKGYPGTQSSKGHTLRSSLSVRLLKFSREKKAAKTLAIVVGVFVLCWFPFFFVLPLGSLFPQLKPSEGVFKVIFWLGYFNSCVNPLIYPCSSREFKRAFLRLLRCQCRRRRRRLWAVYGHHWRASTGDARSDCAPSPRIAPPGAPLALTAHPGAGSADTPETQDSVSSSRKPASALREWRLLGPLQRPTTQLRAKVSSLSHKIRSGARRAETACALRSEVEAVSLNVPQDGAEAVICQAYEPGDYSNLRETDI
T1 sequence (P43140 whole entry): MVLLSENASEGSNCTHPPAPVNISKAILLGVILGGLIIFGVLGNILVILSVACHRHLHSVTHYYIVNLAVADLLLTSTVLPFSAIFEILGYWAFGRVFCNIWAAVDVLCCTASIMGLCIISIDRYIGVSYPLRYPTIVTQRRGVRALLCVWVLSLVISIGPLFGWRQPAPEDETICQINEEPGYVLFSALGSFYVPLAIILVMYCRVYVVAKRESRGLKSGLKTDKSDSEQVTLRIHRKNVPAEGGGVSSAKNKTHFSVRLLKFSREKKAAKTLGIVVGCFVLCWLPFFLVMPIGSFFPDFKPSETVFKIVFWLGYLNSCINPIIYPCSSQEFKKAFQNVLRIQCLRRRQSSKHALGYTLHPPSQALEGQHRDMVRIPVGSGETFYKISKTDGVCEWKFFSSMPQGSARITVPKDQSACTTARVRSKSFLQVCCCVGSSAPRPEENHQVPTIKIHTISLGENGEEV
Outline: (§1)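 Rat brain receptor binding with the stated radioligands. IC50 obtained by nonlinear regression from four to five concentrations. [3H]flupenthixol and [3H]N-propylnorapomorphine values come from four independent determinations each, and the [3H]haloperidol value from two experiments. Remaining ligands were determined once.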

[5] = biological target: Serotonin 2 (5-HT2) receptor (Rattus norvegicus, UniProt P30994+P08909+P14842); assay: Compound was tested for its inhibitory effect on the binding profile in 5-hydroxytryptamine 2 receptor using [3H]spiroperidol in rat brain.; assay type: tissue-based; outline: as §1
Rattus norvegicus [6] = assay: Compound tested for its effect on reversal of 6-OHDA induced depression in rats after sc administration.; assay type: functional
Outline: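 Rats lesioned at least 1 month earlier with 6-OHDA (20 μg icv) plus pargyline (50 mg/kg ip) and desipramine (25 mg/kg ip), giving about 90% brain DA depletion. Drug given sc, then locomotor activity recorded for 30 min from dosing. ED200 estimated from three or four doses, six rats per dose.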

Dopamine receptor = assay: Compound was tested for inhibitory binding activity against Dopamine receptor in rat striatal membranes using [3H]HAL as the radioligand.; assay type: cell membranes, Striatum, Membrane
Outline: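 [3H]Haloperidol displacement from rat striatal DA receptors, run in duplicate. IC50 obtained by nonlinear regression from four to five concentrations.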

D(2) dopamine receptor = D(2) dopamine receptor (Rattus norvegicus, UniProt P61169); assay: Compound was tested for its inhibitory effect on the binding profile in Dopamine receptor D2 using [3H]haloperidol in rat brain.; assay type: tissue-based; outline: as §1
Rattus norvegicus [7] = assay: Compound tested for % inhibition of DA neuronal firing at an intraperitoneal dose of 2.5 mg/kg.; assay type: functional; conditions: ip
[8] = Compound tested for its liability for extrapyramidal side effects (EPS) in terms of no. of animals showing signs of EPS/no. of animals tested upon po administration at a dose of 80 mg/Kg; 0/3; assay type: functional
Rattus norvegicus [9] = assay: Compound tested for % reversal of DOPA accumulation at an intraperitoneal dose of 30 mg/kg.; assay type: functional
Outline: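 Rats dosed 1 h before sacrifice, with GBL (750 mg/kg ip) at 30 min and NSD 1015 (100 mg/kg ip) at 25 min before sacrifice. Striatal DOPA measured by HPLC with electrochemical detection. Value is percent reversal of the GBL-induced DOPA rise.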

D(2) dopamine receptor, sequence (P61169 whole entry): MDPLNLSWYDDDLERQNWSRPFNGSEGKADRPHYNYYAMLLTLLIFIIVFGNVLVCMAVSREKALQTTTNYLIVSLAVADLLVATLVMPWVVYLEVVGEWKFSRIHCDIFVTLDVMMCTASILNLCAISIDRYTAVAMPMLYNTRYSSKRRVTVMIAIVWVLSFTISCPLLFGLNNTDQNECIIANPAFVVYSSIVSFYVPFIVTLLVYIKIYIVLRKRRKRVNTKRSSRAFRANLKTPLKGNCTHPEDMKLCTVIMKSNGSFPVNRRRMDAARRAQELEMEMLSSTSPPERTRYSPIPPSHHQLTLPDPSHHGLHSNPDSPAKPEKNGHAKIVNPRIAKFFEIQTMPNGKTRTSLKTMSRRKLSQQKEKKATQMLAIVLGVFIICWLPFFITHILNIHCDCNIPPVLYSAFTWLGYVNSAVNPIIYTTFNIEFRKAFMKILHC

O=c1ccoc2cc(OCCCN3CCN(c4ccccn4)CC3)ccc12
ED50 [1]: 6 mg/kg | DOPA level (Rattus norvegicus [2]): 0.28 µg/g | Animals (Rattus norvegicus [3]): 0% | IC50 [4]: 170 nM | IC50 [5]: 1000 nM | ED200 (Rattus norvegicus [6]): > 5 mg/kg | IC50 (Dopamine receptor): 1000 nM | IC50 (D(2) dopamine receptor): 1080 nM | inhibition in vivo at 2.5 mg/kg (Rattus norvegicus [7]): 93% | EPS [8]: 0 | Reversal (Rattus norvegicus [9]): 100%
